ChEMBL document CHEMBL3351787, “Electrophilic warhead-based design of compounds preventing NLRP3 inflammasome-dependent pyroptosis” (J Med Chem, 2014)
The source made the active and inactive calls.

What was measured:
[1] = (§1) Antipyroptotic activity in PMA-differentiated and LPS-primed human THP1 cells assessed as decrease in nigericin-induced pyroptosis measured as LDH activity after 1 hrs pretreated with 10 uM nigericin for 1.5 hrs by colorimetric assay; format: functional, cell-based; conditions: thp-1
In short: (§2)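 Differentiated (PMA) and LPS-primed THP-1 cells received compound at 0.001-10 μM 1 h ahead of nigericin (10 μM, 1.5 h). Supernatant LDH activity measured by colorimetric assay, expressed as decrease of cell death vs vehicle alone; pEC50 derived from concentration-response curves. Mean±SEM, ≥4 experiments in triplicate.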

THP-1 = experiment: as §1; format: functional, cell-based; in short: as §2
[2] = Antipyroptotic activity in PMA-differentiated and LPS-primed human THP1 cells assessed as decrease in ATP-induced pyroptosis measured as LDH activity after 1 hrs pretreated with 5 mM ATP for 1 hr by colorimetric assay; format: functional, cell-based; conditions: thp-1
In short: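 PMA-differentiated, LPS-primed THP-1 cells pre-treated 1 h with compound (0.001-10 μM), then ATP 5 mM for 1 h. LDH in collected supernatant read colorimetrically; output as decrease of cell death vs vehicle. EC50 taken as concentration giving 50% of maximal possible effect. Mean±SEM of at least four experiments in triplicate.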

[3] = Cytotoxicity against human HK2 cells assessed as cell viability after 72 hrs by MTT assay; format: cell-based, HK-2; conditions: read-out: TC50
In short: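 MTT viability assay in human renal epithelial HK-2 cells. TC50 defined as molar concentration lowering HK-2 viability by 50%.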

[4] = Antipyroptotic activity in PMA-differentiated and LPS-primed human THP1 cells assessed as decrease in ATP-induced pyroptosis measured as LDH activity at 10 uM after 1 hrs by colorimetric assay; format: functional; conditions: THP-1, 1 h
[5] = cysteamine reactivity assessed as second-order reaction rate constant in PBS at pH 7.4 and […] by DTNB spectrophotometric assay
[6] = Activation of KIea[1/Nrf2 pathway in human THP1 cells assessed as HMOX1 marker gene expression level at 10 uM after 2 hrs by RT-PCR analysis; format: functional, cell-based; conditions: THP-1
Caspase-1 = target: T1, Caspase-1 (Homo sapiens, UniProt P29466); experiment: (§3) Inhibition of caspase 1 (unknown origin) using N-acetyl-Tyr-Val-Ala-Asp-para-nitroanilide substrate assessed as rate of para-nitroanilide release by spectrophotometric assay
T1 sequence (P29466 whole entry): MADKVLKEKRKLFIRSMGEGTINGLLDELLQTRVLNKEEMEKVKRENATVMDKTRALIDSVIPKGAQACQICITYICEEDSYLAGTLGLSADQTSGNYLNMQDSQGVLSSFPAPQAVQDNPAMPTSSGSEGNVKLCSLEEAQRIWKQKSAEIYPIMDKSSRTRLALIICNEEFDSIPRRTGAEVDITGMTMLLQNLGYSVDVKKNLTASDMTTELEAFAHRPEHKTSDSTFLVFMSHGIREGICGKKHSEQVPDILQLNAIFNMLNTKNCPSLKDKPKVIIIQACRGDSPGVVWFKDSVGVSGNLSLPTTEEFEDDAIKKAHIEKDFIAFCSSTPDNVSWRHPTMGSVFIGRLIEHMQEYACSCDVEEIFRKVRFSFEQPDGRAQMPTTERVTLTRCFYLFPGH
In short: (§4)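 Caspase-1 from THP-1 cell cultures (50 U) pre-incubated 15-60 min with compound at 0.01-10 μM, then activity followed continuously by pNA release from Ac-YVAD-pNA (200 μM; 1 h) at 405 nm. kobs at each concentration used to obtain kinact (irreversible first-order rate) and Ki = k-1/k1.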

Caspase-1 (Homo sapiens) [7] = target: T2, Caspase-1 (Homo sapiens) (UniProt P29466); experiment: as §3; in short: as §4
T2 sequence (whole entry): T1 sequence (P29466 whole entry)

[8] = target: NACHT, LRR and PYD domains-containing protein 3 (Homo sapiens) (UniProt Q96P20); experiment: Inhibition of recombinant NLRP3-ATPase (unknown origin) assessed as hydrolysis of ATP at 10 uM
Sequence of NACHT, LRR and PYD domains-containing protein 3 (Homo sapiens) (Q96P20 whole entry, the tested form may be a part): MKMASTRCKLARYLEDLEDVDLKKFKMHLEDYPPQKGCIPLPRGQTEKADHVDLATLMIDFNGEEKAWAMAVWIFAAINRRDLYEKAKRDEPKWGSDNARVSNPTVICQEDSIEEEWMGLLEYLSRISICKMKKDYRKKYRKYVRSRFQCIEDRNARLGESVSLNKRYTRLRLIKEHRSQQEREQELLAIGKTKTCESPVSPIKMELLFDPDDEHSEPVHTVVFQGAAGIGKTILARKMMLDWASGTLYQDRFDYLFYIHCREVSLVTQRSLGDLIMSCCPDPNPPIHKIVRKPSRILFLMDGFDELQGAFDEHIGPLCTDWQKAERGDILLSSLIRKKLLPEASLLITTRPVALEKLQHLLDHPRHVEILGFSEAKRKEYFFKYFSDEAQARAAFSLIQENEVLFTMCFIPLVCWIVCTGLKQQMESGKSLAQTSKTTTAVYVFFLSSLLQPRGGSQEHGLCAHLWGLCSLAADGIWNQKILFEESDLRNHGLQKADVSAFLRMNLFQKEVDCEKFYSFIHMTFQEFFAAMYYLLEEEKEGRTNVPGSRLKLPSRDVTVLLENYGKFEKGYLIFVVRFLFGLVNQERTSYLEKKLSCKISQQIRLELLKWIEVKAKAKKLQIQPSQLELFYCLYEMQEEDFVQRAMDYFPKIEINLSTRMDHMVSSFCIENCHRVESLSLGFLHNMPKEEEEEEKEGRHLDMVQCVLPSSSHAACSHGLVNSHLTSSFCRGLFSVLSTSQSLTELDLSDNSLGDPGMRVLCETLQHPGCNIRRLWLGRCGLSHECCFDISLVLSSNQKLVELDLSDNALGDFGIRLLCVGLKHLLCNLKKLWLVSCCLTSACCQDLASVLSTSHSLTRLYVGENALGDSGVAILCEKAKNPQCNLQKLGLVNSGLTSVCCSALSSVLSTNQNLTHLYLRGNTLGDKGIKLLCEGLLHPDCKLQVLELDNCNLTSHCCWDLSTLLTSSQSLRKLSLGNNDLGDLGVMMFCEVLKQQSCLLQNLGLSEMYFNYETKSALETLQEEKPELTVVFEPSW
In short: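 Recombinant NLRP3 (0.01 μg) pre-incubated 15 min with compound (10 μM); ATP 250 μM then added and incubated 1 h at 37 °C. ATP hydrolysis quantified as Pi content by colorimetric phosphate detection. Expressed as % inhibition vs vehicle; mean±SEM of ≥3 experiments in duplicate.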

Caspase-1 (Homo sapiens) [9] = target: T2, Caspase-1 (Homo sapiens); experiment: Inhibition of caspase 1 (unknown origin) using N-acetyl-Tyr-Val-Ala-Asp-para-nitroanilide substrate assessed as rate of para-nitroanilide release after 15 to 60 mins preincubation by spectrophotometric assay; in short: as §4
Caspase-1 (Homo sapiens) [10] = target: T2, Caspase-1 (Homo sapiens); experiment: Inhibition of caspase 1 (unknown origin) using N-acetyl-Tyr-Val-Ala-Asp-para-nitroanilide substrate assessed as rate of para-nitroanilide release at 0.01 to 10 uM by spectrophotometric assay; conditions: TDE = time-dependent effect; in short: as §4
[11] = Activation of Keap1-Nrf2 pathway in human THP1 cells assessed as NFE2L2 marker gene expression level at 10 uM after 2 hrs by RT-PCR analysis; format: functional, cell-based; conditions: THP-1
Caspase-1 (Homo sapiens) [12] = target: T2, Caspase-1 (Homo sapiens); experiment: Inhibition of caspase 1 (unknown origin) using N-acetyl-Tyr-Val-Ala-Asp-para-nitroanilide substrate assessed as rate of para-nitroanilide release at 10 uM by spectrophotometric assay
In short: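 Caspase-1 enzyme from THP-1 cultures (50 U) pre-incubated 15 min with compound (10 μM) in reaction buffer at 37 °C. Ac-YVAD-pNA substrate (200 μM) added; pNA release monitored continuously at 405 nm over 1 h. Reported as % inhibition vs vehicle; mean±SEM, ≥3 experiments in duplicate.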

Compound	CC50 at 72 h [3] [µM]	inhibition at 10 µM [4] [%]	other results
C/C=C(/C(=O)OCC)C(O)c1ccccc1Cl (configuration not stated)	73.8	31.8	pEC50 [1]: 6.8; inhibition (THP-1): Dose-dependent effect; pEC50 [2]: 6.9
CCOC(=O)/C(=C/I)C(O)c1ccccc1Cl (configuration not stated)	6.4	5.1	
C=C(C(=O)NCCC)C(O)c1ccccc1Cl (configuration not stated)	83.5	31.2	k2 [5]: 0.126 M⁻¹ s⁻¹
C=C(C(=O)OCC)C(O)c1ccccc1OC (configuration not stated)	45.8	26.8	k2 [5]: 0.423 M⁻¹ s⁻¹
C=C(C(=O)OCC)C(O)c1ccc(Cl)cc1Cl (configuration not stated)	70.5	72.4	
C=C(C#N)C(O)c1ccccc1 (configuration not stated)	22.3	54.1	
C=C(C#N)C(O)c1cccc2ccccc12 (configuration not stated)	10.1	53.5	
C=C(C(=O)OCC)C(O)c1ccccc1F (configuration not stated)	25.4	82.3	pEC50 [1]: 6.6; inhibition (THP-1): Dose-dependent effect; pEC50 [2]: 6.8
C=C(C(=O)OCC)C(O)C1CCCCC1 (configuration not stated)	> 100	64.3	
C=C(C(=O)OCC)C(O)c1ccccc1 (configuration not stated)	64.5	45.8	k2 [5]: 0.524 M⁻¹ s⁻¹
CCOC(=O)C(C)C(O)c1ccccc1Cl (configuration not stated)	75.5	1.6	
C=C(C(=O)OCC)C(OCCC(=O)OCC)c1c(Cl)cccc1Cl (configuration not stated)	> 100	68.8	pEC50 [1]: 6.9; inhibition (THP-1): Dose-dependent effect; pEC50 [2]: 6.9
C=C(C(=O)OCC)C(O)c1ccccc1Cl (configuration not stated)	67	75.1	Activity [6]: Active; Ki (Caspase-1): 9.6 µM; Kinact (Caspase-1 (Homo sapiens) [7]): 3.2 s⁻¹; inhibition [8]: 51.8%; inhibition (Caspase-1 (Homo sapiens) [9]): Dose-dependent effect; pEC50 [1]: 6.8; inhibition (THP-1): Dose-dependent effect; inhibition (Caspase-1 (Homo sapiens) [10]): tde; pEC50 [2]: 6.9; k2 [5]: 0.866 M⁻¹ s⁻¹; Activity [11]: Active
C=C(C(=O)OCC)C(O)c1cccc(Cl)c1 (configuration not stated)	28.9	44.8	
C=C(C#N)C(O)c1ccc(Cl)cc1Cl (configuration not stated)	36.4	14.1	
C=C(C(=O)OCC)C(O)c1ccccn1 (configuration not stated)	53.4	54.3	
C=C(C(=O)OCC)C(O)c1c(Cl)cccc1Cl (configuration not stated)	45.2	76.6	
C=C(C(=O)OCC)C(O)c1ccccc1[N+](=O)[O-] (configuration not stated)	7.8	63.7	pEC50 [1]: 6.7; inhibition (THP-1): Dose-dependent effect; pEC50 [2]: 6.5
C=C(C(=O)OCC)C(O)c1ccccc1C (configuration not stated)	56.7	37.8	

Compound	CC50 at 72 h [3] [µM]	inhibition at 10 µM [4] [%]	other results
CCOC(=O)/C(=C\I)C(O)c1ccccc1Cl (configuration not stated)	5.9	17.6	
C=C(C(=O)OCC)C(OCCC(=O)OCC)c1ccc(Cl)cc1Cl (configuration not stated)	> 100	43.9	pEC50 [1]: 6.7; inhibition (THP-1): Dose-dependent effect; pEC50 [2]: 7.1
C/C=C(\C(=O)OCC)C(O)c1ccccc1Cl (configuration not stated)	80.1	36.2	inhibition (Caspase-1 (Homo sapiens) [12]): 25.4%; inhibition [8]: 23.3%; pEC50 [1]: 6.3; inhibition (THP-1): Dose-dependent effect; pEC50 [2]: 7; k2 [5]: 0.126 M⁻¹ s⁻¹
C=C(C#N)C(O)c1c(Cl)cccc1Cl (configuration not stated)	16.3	51.5	
CCOC(=O)/C(=C\c1ccccc1)C(O)c1ccccc1Cl (configuration not stated)	> 100	52.5	k2 [5]: 0.588 M⁻¹ s⁻¹
C=C(C(=O)CC)C(O)c1ccccc1Cl (configuration not stated)	1.9	12.1	k2 [5]: 7.16 M⁻¹ s⁻¹
C=C(C(=O)OCC)C(O)c1ccc(Cl)cc1 (configuration not stated)	34.9	50.5	
C=C(C#N)C(O)c1ccccn1 (configuration not stated)	20.5	52.7	
C=C(C(=O)OCC)C(O)c1cc(Cl)cc(Cl)c1 (configuration not stated)	18.8	78.4	
C=C(C#N)C(O)c1ccccc1Br (configuration not stated)	21.8	81.3	
C=C(C#N)C(O)c1ccccc1Cl (configuration not stated)	11.6	83	inhibition (Caspase-1 (Homo sapiens) [12]): 36.2%; inhibition [8]: 80.5%; k2 [5]: 0.777 M⁻¹ s⁻¹
C=C1C(=O)O[C@@H]2C3O[C@]3(C)CC/C=C(\C)CC[C@@H]12 (some centres not stated)	20.1	100	Ki (Caspase-1): 10.6 µM; Kinact (Caspase-1 (Homo sapiens) [7]): 4 s⁻¹; inhibition [8]: 25.9%; inhibition (Caspase-1 (Homo sapiens) [9]): Dose-dependent effect; pEC50 [1]: 6.3; inhibition (THP-1): Dose-dependent effect; inhibition (Caspase-1 (Homo sapiens) [10]): tde; pEC50 [2]: 6.9; k2 [5]: 47.9 M⁻¹ s⁻¹
C=C(C#N)C(O)c1ccccc1F (configuration not stated)	12.9	30.5	
C=C(C(=O)OCC)C(O)c1ccccc1Br (configuration not stated)	55.9	53.7	
C=C(C(=O)OCC)C(C)O (configuration not stated)	22.5	59.6	
C=C(C#N)C(O)c1ccccc1[N+](=O)[O-] (configuration not stated)	3.6	97.9	
C=C(C(=O)O)C(O)c1ccccc1Cl (configuration not stated)	> 100	42	inhibition [8]: 80.2%; k2 [5]: 0.117 M⁻¹ s⁻¹
CCOC(=O)/C(=C/c1ccccc1)C(O)c1ccccc1Cl (configuration not stated)	> 100	55.5	
C=C(C(=O)OCC)C(OCCC(=O)OCC)c1ccccc1Cl (configuration not stated)	> 100	58.3	
